Screening data (PubChem)
PostGolgi ctrl – growth inhibition of yeast control strain, primary screen, counter-screen for post-Golgi transport modulator project. inhibition, % at 10 µM. actives 5% (n = 98,000). efflux-deficient yeast background strain, growth absorbance A615, 16 h
Candida biofilm – clotrimazole potentiators killing Candida biofilms, primary screen, with clotrimazole, Alamar Blue | actives 0.14% (n = 85,000) | C. albicans biofilm + clotrimazole | inhibition, % at 6 µM;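 active means inhibition above 20%; inactive means inhibition below 20%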;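 further: preformed 24 hr biofilms exposed to compound for 48 hr; 0% = biofilm without compound and 100% = blank killed by clotrimazole plus chlorhexidine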
E coli WT exp – growth inhibitors of wild-type E. coli, primary screen, strain BW25113, expanded library, OD600. OD600 absorbance. growth inhibition, % at 100 µM. actives 0.15% (n = 98,000);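 active means growth inhibition above about 50% at one test dose, limit read from the data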;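 further: growth measured after 20 h incubation at 37 °C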
PTK2B oligo ant – antagonists of Pyk2 self-association, primary screen, Q293 cells, FERM NanoBiT luminescence, HTS | hits give low values | z-score (the deposit names both 25 µM and 10 µM) | Protein-tyrosine kinase 2-beta (Homo sapiens), Q14289 | actives 0.83% (n = 99,000);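 active means Z-score of -3 or lower, scaled per plate to the spread of control and sample wells; inactive means z-score above -3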;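 further: negative z-score means lost luminescence so less FERM oligomerization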
Target sequence (Q14289 whole entry, looked up): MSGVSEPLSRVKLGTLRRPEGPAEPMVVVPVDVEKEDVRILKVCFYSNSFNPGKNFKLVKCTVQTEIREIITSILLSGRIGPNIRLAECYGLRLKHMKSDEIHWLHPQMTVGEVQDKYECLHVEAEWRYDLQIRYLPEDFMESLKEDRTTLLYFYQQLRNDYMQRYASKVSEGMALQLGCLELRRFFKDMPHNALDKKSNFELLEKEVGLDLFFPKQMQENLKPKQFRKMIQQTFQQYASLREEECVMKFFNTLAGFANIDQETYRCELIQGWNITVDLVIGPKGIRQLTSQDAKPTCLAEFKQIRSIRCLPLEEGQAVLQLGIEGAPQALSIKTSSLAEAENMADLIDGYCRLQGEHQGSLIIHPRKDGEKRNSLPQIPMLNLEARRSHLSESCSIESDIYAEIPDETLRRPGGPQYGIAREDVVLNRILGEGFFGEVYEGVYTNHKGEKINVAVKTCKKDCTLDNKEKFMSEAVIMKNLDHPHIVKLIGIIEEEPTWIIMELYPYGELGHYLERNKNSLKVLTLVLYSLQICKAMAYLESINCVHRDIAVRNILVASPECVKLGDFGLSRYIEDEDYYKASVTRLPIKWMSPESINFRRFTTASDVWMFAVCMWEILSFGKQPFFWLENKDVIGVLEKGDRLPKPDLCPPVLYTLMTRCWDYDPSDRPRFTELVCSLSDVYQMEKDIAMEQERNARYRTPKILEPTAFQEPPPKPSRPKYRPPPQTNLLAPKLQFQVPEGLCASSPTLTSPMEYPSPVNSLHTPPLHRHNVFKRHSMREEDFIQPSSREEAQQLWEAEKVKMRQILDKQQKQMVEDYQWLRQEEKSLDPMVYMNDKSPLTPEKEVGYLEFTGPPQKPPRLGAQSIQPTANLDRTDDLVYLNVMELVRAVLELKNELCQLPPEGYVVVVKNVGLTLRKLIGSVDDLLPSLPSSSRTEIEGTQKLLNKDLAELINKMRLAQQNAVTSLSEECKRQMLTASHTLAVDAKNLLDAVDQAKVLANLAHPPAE
tolC growth inh – growth inhibitors of E. coli tolC mutant, primary screen, strain BW25113 ΔtolC::kan, 384-well; OD615; growth inhibition, % at 10 µM (by protocol); actives 2.2% (n = 65,000);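 active means growth inhibition at or above a cutoff equal to the mean over every tested compound plus 3 SD, cut at about 60% in these data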;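 further: growth measured after 20 h incubation at 37 °C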
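System: E. coli ΔtolC::kan strain BW25113; Buffer or medium: LB broth supplemented with 50 µg/mL kanamycin; Compound: 10 µM final, single dose; Incubation: bacterial growth with compound for 20 h at 37 °C; Signal: A615 absorbance measurement; Evaluation: growth inhibition in percent.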
PostGolgi yeast – phenotypic screen on post-Golgi transport, primary screen; post-Golgi transport phenotypic cell assay; inhibition, % at 10 µM; actives 0.9% (n = 98,000); AID 739, 2007;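 further: yeast cells grown in 1536-well plates; yeast grown about 18 h at 30C before absorbance read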
An asterisk follows results filed as active; x = no result given. Shown are actives, neighbours in structure and some others; about 6.5% of the full set was active somewhere. Unless noted, no stated cut-off is given here; in the data, active means inhibition above about 30%; inactive means the rest.

SMILES | PostGolgi ctrl | Candida biofilm | E coli WT exp | PTK2B oligo ant | tolC growth inh | PostGolgi yeast
Cc1ccc2[nH]c3c(c2c1)CN(C(=O)CN1c2ccc(F)cc2CCC1C)CC3 (stereo not drawn) | 32* | 1 | 4 | -1.1 | x | 7
CCN1/C(=C(\O)c2ccccc2)C(=O)c2ccccc2S1(=O)=O | 23 | 0 | 12 | -0.35 | 89* | 11
Cc1nc2nc[nH]n2c(=O)c1CCC(C)C | 11 | 0 | 1 | -0.02 | 18 | 0
COc1ccc2c(c1)c(=O)oc1cc(OCC(=O)NC3CC3)ccc12 | -6 | 8 | 0 | -0.32 | 12 | 10
O=C(COC(=O)[C@H](Cc1ccccc1)NS(=O)(=O)c1ccccc1F)NC1CCCCC1 | -1 | x | 6 | 0.25 | x | -10
N#C/C(=C\c1cccs1)Sc1nc2ccccc2s1 | 35* | 3 | -21 | -0.12 | 70* | -6
CCOC(=O)C1CCCN(CCC(=O)Nc2ccc(C)cc2)C1 (stereo not drawn) | x | 8 | x | 0.35 | x | x
Cc1cccc(NC(=O)Cn2c(C)c(C#N)c3ccccc32)c1C | 2 | 9 | -4 | 0.69 | -24 | -4
CC(CCc1ccccc1)NC(=O)CN1CCN(Cc2ccccc2)C1=O (stereo not drawn) | 33* | 1 | -2 | -0.56 | -9 | 0
Cc1cc(Cl)ccc1OCCCC(=O)Nc1cccnc1 | 25 | 6 | 20 | 0.88 | 27 | 34*
CC1CN(CC(O)COc2ccc(C(C)C)cc2)CC(C)O1 (stereo not drawn) | 22 | 6 | 1 | -0.52 | 18 | 59*
Cc1ccc(S(=O)(=O)c2c(N)n(Cc3ccco3)c3nc4ccccc4nc23)cc1C | 6 | 1 | -8 | -1.7 | x | -1
O=C(c1ccccc1Cl)N1N=C(c2ccc(Br)cc2)CC1c1nc2ccccc2[nH]1 (stereo not drawn) | 64* | x | -10 | -0.69 | x | 8
CC1CN(c2oc(COc3ccc(Cl)cc3Cl)nc2C#N)CC(C)O1 (stereo not drawn) | 27 | 4 | -12 | -0.39 | 81* | -3
CSc1nc(N)nc(SCC(=O)C23CC4CC(CC(C4)C2)C3)c1C#N | 60* | x | -11 | 1.7 | 11 | 12
CNC(=O)CN(c1ccc(C(C)C)cc1)S(C)(=O)=O | 7 | 3 | 0 | 0.84 | -6 | -3
Cc1ccc(C(=O)NCCSc2ccc(Cl)cc2)cc1[N+](=O)[O-] | 36* | x | -12 | -0.25 | x | 11
CCN(CC)CCOC(=O)C1(c2ccc(OC)c(OC)c2)CCCC1 | 50* | 4 | 2 | 0.26 | 7 | -1
Cc1ccc(/C(N)=N/OC(=O)c2cc(-c3ccccc3)nc3ccccc23)cc1 | 31* | x | -7 | -0.63 | x | 22
O=C(CSc1n[nH]c(-c2ccncc2)n1)c1ccccc1 | 25 | 0 | 9 | 1.4 | 8 | 9
CC(c1ccco1)N(C(=O)c1cccs1)c1ccccn1 (stereo not drawn) | 41* | 10 | -1 | 1.6 | 7 | 3
O=C(Nc1ccc2c(c1)OCCO2)C1CCCN(S(=O)(=O)Cc2ccccc2)C1 (stereo not drawn) | -1 | 3 | -6 | 0.02 | -1 | 3
Cc1c(C(=O)OC2CCCCC2)sc2nc[nH]c(=O)c12 | 59* | -3 | 5 | -0.2 | 32 | 3
CNC(=O)c1cc2cc(Cl)cc(OC)c2oc1=O | x | 1 | x | 0.35 | -3 | x
CC(C)COC(=O)n1c(=O)oc2cc(S(=O)(=O)N3CCCCC3)ccc21 | 17 | 4 | 8 | -3.5* | 8 | -6
SMILES | PostGolgi ctrl | Candida biofilm | E coli WT exp | PTK2B oligo ant | tolC growth inh | PostGolgi yeast
CCCn1c(=O)c2ccccc2n2c(SCC(=O)NCc3cccs3)nnc12 | 40* | 4 | -12 | 0.1 | 16 | -1
CC(C)N(C(=O)CSc1nnc(-c2cc3ccccc3cc2O)n1Cc1ccco1)C(C)C | 14 | 4 | -14 | 0.17 | 25 | -3
COc1ccc(S(=O)(=O)Nc2cc(C(=O)NCCC(C)C)ccc2N2CCOCC2)cc1 | -3 | 4 | -6 | -0.26 | 10 | 12
CCOC(=O)C1C(=O)OC(C)(C)C1C(C)C(=O)c1ccccc1 (stereo not drawn) | 2 | 2 | 0 | 0.36 | x | 16
COc1ccc2c(C)nc(Nc3nc(C)c(C)c(=O)[nH]3)nc2c1 | 66* | -8 | 4 | -1.6 | x | -7
O=C(Nc1nc2ccccc2s1)c1ccc(Cl)s1 | 13 | -2 | -19 | x | -14 | -15
Cc1ccc(OCC(=O)Nc2ccc(F)cc2)cc1C | x | 4 | x | -0.53 | x | x
Cc1cc(C)n(-c2nc3c(c(=O)n(C)c(=O)n3C)n2Cc2cccc(Br)c2)n1 | x | 8 | x | x | 16 | x
O=C(CS(=O)(=O)c1ccccc1)Nc1ccc(Br)cn1 | x | x | x | 1.2 | x | x
CCOC(=O)c1[nH]c2cc3c(cc2c1CCCN1C(=O)c2ccccc2C1=O)OCCO3 | 6 | -1 | -16 | -1 | -22 | -5
Cc1cc(C)cc(NS(=O)(=O)c2cnc(Cl)c(Cl)c2)c1 | 43* | x | 25 | 0.21 | x | 2
COc1ccc(OC2C(=O)N(Cc3ccc(F)cc3)C2c2ccc(OC)c(OC)c2)cc1 (stereo not drawn) | 40* | x | -13 | -0.92 | x | -2
O=C(COc1cccc2ccccc12)N1CCN(c2ccccc2)CC1 | 13 | 14 | -17 | 1.1 | 66* | -16
CCOC(=O)c1cnc(-n2nc(C)cc2C)nc1NC(C)c1ccccc1 (stereo not drawn) | 44* | 1 | -6 | -2.8 | 100* | 8
CCOc1cc(CNn2nnnc2N)cc(Cl)c1OCC(=O)NC(C)(C)C | 6 | 2 | 6 | -0.84 | x | 9
O=C(CCn1cnc2ccccc2c1=O)Nc1ccc(Cl)c(Cl)c1 | 3 | 41* | -17 | 0.58 | x | -4
COc1ccccc1Cn1c(=O)c2ccccc2n2c(Sc3ncnc4sccc34)nnc12 | 42* | 9 | -5 | -2.1 | 21 | 11
CCCN1Cc2cccc(C(=O)Nc3ccc4c(c3)OCCO4)c2C1=O | 36* | 6 | -3 | x | 9 | 11
CCOC(=O)c1c(CN2CCCCC2)oc2ccc(OC)cc12 | 4 | 4 | 8 | -0.42 | -2 | 6
Nc1ccccc1-c1nnn(CC(=O)N2CCCc3ccccc32)n1 | x | 8 | x | -0.79 | x | x
O=C(COc1c(Br)cc(Br)c2cccnc12)N1CCc2ccccc2C1 | 67* | 7 | 7 | 1.7 | x | -7
O=C(CSc1nccn1-c1ncc(C(F)(F)F)cc1Cl)c1ccc(Cl)cc1 | 32* | x | 4 | 0.61 | x | 3
COc1ccc(CC(=O)NC2CCN(CC(=O)Nc3ccc4c(c3)OCCO4)CC2)cc1OC | 37* | 2 | -1 | 2.1 | -15 | -8
O=C(NCC(c1cccnc1)N1CCN(c2ccccc2)CC1)C1CCCCC1 (stereo not drawn) | 7 | 12 | 5 | 1.9 | -18 | 46*
Cc1ccc(Cl)cc1NC(=O)COC(=O)C12CC3CC(CC(C3)C1)C2 | 36* | 4 | 3 | -0.6 | x | 12
